Data taken from ChEMBL document CHEMBL2177087, “Bivalent ligands targeting multiple pathological factors involved in Alzheimer's disease” (ACS Med Chem Lett, 2012).
The source made the active and inactive calls. The calls are words filed in the database; no cut-off is given here.

Legend:
[1] = tested on: MC65; test: Neuroprotective activity in tetracycline-removed human MC65 cells assessed as protection against amyloid beta aggregate-induced cytotoxicity at 0.3 uM after 72 hrs by MTT assay; format: functional, cell-based
Summary of the method: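 Single-concentration screen: MC65 cells given 0.3 μM compound under +TC or −TC conditions for 72 h, viability read by MTT. Reported as mean percentage viability (n = 3) relative to parallel +TC cultures at 100%; error bars SEM.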

[2] = Binding affinity to Zn2+ assessed as formation of metal complexes at 50 uM after 10 mins by UV-vis spectrum analysis; format: physicochemical
Summary of the method: (§1)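 50 μM compound incubated with 60 μM CuSO4, FeCl2 or ZnCl2 at room temperature for 10 min. UV−vis spectrum recorded from 300 to 550 nm; complexation judged from spectral change versus metal-free spectrum.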

[3] = Binding affinity to Fe2+ assessed as formation of metal complexes at 50 uM after 10 mins by UV-vis spectrum analysis; format: physicochemical; summary of the method: as §1
[4] = Binding affinity to Cu2+ assessed as formation of metal complexes at 50 uM after 10 mins by UV-vis spectrum analysis; format: physicochemical; summary of the method: as §1
[5] = tested on: MC65; test: Antioxidant activity in tetracycline-removed human MC65 cells assessed as suppression of oxidative stress after 48 hrs by DCFH-DA assay; format: functional, cell-based
Summary of the method: (§2)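 MC65 human neuroblastoma cells dosed under +TC or −TC (TC withdrawn) for 48 h, then loaded with 25 μM DCFH-DA. Cellular fluorescence measured by flow cytometry. Expressed as mean percentage of fluorescence intensity (n = 3), parallel +TC cultures set at 100%; error bars SEM.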

[6] = Antioxidant activity in tetracycline-removed human MC65 cells assessed as suppression of oxidative stress at 0.1 uM after 48 hrs by DCFH-DA assay; format: functional; summary of the method: as §2
[7] = tested on: MC65; test: Effect on C99 expression in tetracycline-removed human MC65 cells at 0.3 to 1 uM after 30 hrs by Western blot analysis; format: functional, cell-based
[8] = tested on: MC65; test: Inhibition of amyloid beta oligomer production in tetracycline-removed human MC65 cells after 30 hrs by Western blot analysis; format: functional, cell-based
Summary of the method: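 Compounds added immediately after tetracycline removal, MC65 cells cultured 30 h. Lysates Western blotted with 6E10 antibody; three oligomer bands quantified by densitometry, normalized to α-tubulin, and expressed relative to −TC control set at 100%. Image from one of two independent experiments.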

[9] = Neuroprotective activity in tetracycline-removed human MC65 cells assessed as protection against amyloid beta aggregate-induced cytotoxicity after 72 hrs by MTT assay; format: functional, cell-based; conditions: MC65, 72 h
Summary of the method: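 MC65 cells kept in +TC or −TC medium with compound across a concentration series for 72 h; viability by MTT. Mean percentage viability (n = 3), parallel +TC cultures as 100%, SEM error bars; EC50 taken from dose–response.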

[10] = tested on: MC65; test: Antioxidant activity in tetracycline-removed human MC65 cells assessed as suppression of oxidative stress at 0.1 to 3 uM after 48 hrs by DCFH-DA assay; format: functional, cell-based; summary of the method: as §2

COc1cc(/C=C/C(=O)/C(Cc2cn(CCCC(=O)NCCCCN[C@H]3CC[C@@]4(C)C(=CC[C@H]5[C@@H]6CC[C@H]([C@H](C)CCCC(C)C)[C@@]6(C)CC[C@@H]54)C3)nn2)=C(O)/C=C/c2ccc(O)c(OC)c2)ccc1O
Activity [1]: Active

COc1cc(/C=C/C(=O)/C=C(O)/C=C/c2ccc(OCc3cn(CCCCCCNC(=O)COCC(=O)NCCCCN[C@H]4CC[C@@]5(C)C(=CC[C@H]6[C@@H]7CC[C@H]([C@H](C)CCCC(C)C)[C@@]7(C)CC[C@@H]65)C4)nn3)c(OC)c2)ccc1O
Activity [1]: Active

COc1cc(/C=C/C(=O)/C(Cc2cn(CCCCCCNC(=O)COCC(=O)NCCCCCCN[C@H]3CC[C@@]4(C)C(=CC[C@H]5[C@@H]6CC[C@H]([C@H](C)CCCC(C)C)[C@@]6(C)CC[C@@H]54)C3)nn2)=C(O)/C=C/c2ccc(O)c(OC)c2)ccc1O
Activity [1]: Active

COc1cc(/C=C/C(=O)/C=C(O)/C=C/c2ccc(OCc3cn(CCCCNC(=O)COCC(=O)NCCCCN[C@H]4CC[C@@]5(C)C(=CC[C@H]6[C@@H]7CC[C@H]([C@H](C)CCCC(C)C)[C@@]7(C)CC[C@@H]65)C4)nn3)c(OC)c2)ccc1O
Activity [1]: Active

COc1cc(/C=C/C(=O)/C(Cc2cn(CCNC(=O)COCC(=O)NCCCCN[C@H]3CC[C@@]4(C)C(=CC[C@H]5[C@@H]6CC[C@H]([C@H](C)CCCC(C)C)[C@@]6(C)CC[C@@H]54)C3)nn2)=C(O)/C=C/c2ccc(O)c(OC)c2)ccc1O
Activity [2]: Active
Activity [3]: Active
Activity [4]: Active
Activity [5]: Dose-dependent effect
Activity [6]: 35%
Activity [7]: inactive
inhibition [8]: Dose-dependent effect
EC50 [9]: 83 nM
Activity [1]: Active

COc1cc(/C=C/C(=O)/C(Cc2cn(CCCCNC(=O)COCC(=O)NCCCCN[C@H]3CC[C@@]4(C)C(=CC[C@H]5[C@@H]6CC[C@H]([C@H](C)CCCC(C)C)[C@@]6(C)CC[C@@H]54)C3)nn2)=C(O)/C=C/c2ccc(O)c(OC)c2)ccc1O
Activity [10]: Active
Activity [7]: inactive
inhibition [8]: Dose-dependent effect
EC50 [9]: 160 nM
Activity [1]: Active

COc1cc(/C=C/C(=O)/C(Cc2cn(CCCCCCNC(=O)CCNC(=O)CCNC(=O)CO[C@H]3CC[C@@]4(C)C(=CC[C@H]5[C@@H]6CC[C@H]([C@H](C)CCCC(C)C)[C@@]6(C)CC[C@@H]54)C3)nn2)=C(O)/C=C/c2ccc(O)c(OC)c2)ccc1O
Activity [2]: Not Active
Activity [3]: Active
Activity [4]: Active
EC50 [9]: 3000 nM

COc1cc(/C=C/C(=O)/C=C(O)/C=C/c2ccc(OCc3cn(CCCCCCNC(=O)COCC(=O)NCCCCCCN[C@H]4CC[C@@]5(C)C(=CC[C@H]6[C@@H]7CC[C@H]([C@H](C)CCCC(C)C)[C@@]7(C)CC[C@@H]65)C4)nn3)c(OC)c2)ccc1O
Activity [1]: Active

COc1cc(/C=C/C(=O)/C=C(O)/C=C/c2ccc(OCc3cn(CCCC(=O)NCCCCN[C@H]4CC[C@@]5(C)C(=CC[C@H]6[C@@H]7CC[C@H]([C@H](C)CCCC(C)C)[C@@]7(C)CC[C@@H]65)C4)nn3)c(OC)c2)ccc1O
Activity [1]: Active

COc1cc(/C=C/C(=O)/C=C(O)/C=C/c2ccc(OCc3cn(CCNC(=O)COCC(=O)NCCCCN[C@H]4CC[C@@]5(C)C(=CC[C@H]6[C@@H]7CC[C@H]([C@H](C)CCCC(C)C)[C@@]7(C)CC[C@@H]65)C4)nn3)c(OC)c2)ccc1O
Activity [1]: Active

COc1cc(/C=C/C(=O)/C(Cc2cn(CCCCCCNC(=O)COCC(=O)NCCCCN[C@H]3CC[C@@]4(C)C(=CC[C@H]5[C@@H]6CC[C@H]([C@H](C)CCCC(C)C)[C@@]6(C)CC[C@@H]54)C3)nn2)=C(O)/C=C/c2ccc(O)c(OC)c2)ccc1O
Activity [10]: Active
Activity [7]: inactive
inhibition [8]: Dose-dependent effect
EC50 [9]: 300 nM
Activity [1]: Active
